This passage reports folding enthalpy and Tm results from the array DNA melting data of Ke et al. (doi:10.1101/2024.01.08.574731).

Series [1] in a line: folding enthalpy; higher = less favourable; fluorescence melt of hairpins on a sequencing array, two-state fit. The conditions noted are these: sodium 0.088 M. The method, boiled down: (§1)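 Hairpins were imaged by Cy3 fluorescence on a sequenced MiSeq flow cell with annealed Cy3 and quencher oligos, in 50 mM Na-HEPES pH 8.0, 25 mM NaCl, in 2.5 °C steps up to 60 °C. Bootstrapped two-state fits of normalised signals gave melting temperature and folding enthalpy. Four replicates were combined by inverse variance, and fitted temperatures were raised by 9.35 °C to match UV melts.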

The nature of series [2]: melting temperature; fluorescence melt of hairpins on a sequencing array, two-state fit, raised by 9.35 °C to match UV melts. The conditions noted are these: sodium 0.088 M. An outline of the steps: as §1

On to GCGTTGTTACGC ((((....)))), for which, in series [1], the folding enthalpy is -23.2 kcal/mol. For the same sequence, the Tm in series [2] came out at 54.3 °C.
For GCGCACGAAAGTGATCGC ((((((....)))..))) the same measures were -24.8 kcal/mol and 49.6 °C.
For GCCATTGCGAAAGCAGGC (((..(((....)))))) the same measures were -19.1 kcal/mol and 51.4 °C.
For CGGACGGAAACGTGACCG ((((((....)))..))) the same measures were -25 kcal/mol and 38.3 °C.
For the sequence GAGCCTGGAAACAGGCCC (.(((((....))))).), the folding enthalpy in series [1] is -10.9 kcal/mol. In series [2], the Tm was determined as 47.8 °C.
For GTATACGGAAACGTACAC ((.((((....)))).)) the same measures were -18.6 kcal/mol and 32.4 °C.
For the sequence GCTGTACGAAAGTAGAGC (((.(((....))).))), the folding enthalpy in series [1] was -35.3 kcal/mol. For the same sequence, in series [2], the Tm came out at 51.7 °C.
In the case of GATCGTCTGTACGATC ((((((....)))))), in series [1], the folding enthalpy is -38.3 kcal/mol. Besides, the Tm in series [2] turned out to be 55.7 °C.
For GCGCGTGGAAACACGTGC ((.((((....)))).)) the same measures were -52.1 kcal/mol and 64.1 °C.
Turning to GTGAGTGGAAACATTCGC (.((.((....)).)).), the folding enthalpy in series [1] was -16.4 kcal/mol. In series [2], the Tm turned out to be 33.4 °C.
For GGCAGACGAAAGTCGCC (((.(((....)))))) the same measures were -23.1 kcal/mol and 65.2 °C.
In the case of GATCAAGGATTGATC ((((((...)))))), in series [1], the folding enthalpy is -38.8 kcal/mol. For the same sequence, the Tm in series [2] was found to be 49.8 °C.
Take GGGTTGGGAAACCAGCTC (.(.(((....))).).): the folding enthalpy in series [1] is -18.6 kcal/mol. Besides, in series [2], the Tm was 36.1 °C.
In the case of GATCCGTGCCCGGATC ((((((....)))))), the folding enthalpy in series [1] is -50.9 kcal/mol. In series [2], the Tm was 56.6 °C.
As to GGCAGCGCGAAAGCGGCC (((..(((....)))))), the folding enthalpy in series [1] was -17.3 kcal/mol. In addition, the Tm in series [2] stood at 58.3 °C.
For GGCCCGGGAAACCAGGCC ((((.((....)).)))) the same measures were -37.9 kcal/mol and 55.3 °C.
For GATACAGGAAACCGTATC (((((.(....).))))) the same measures were -29.6 kcal/mol and 36.5 °C.
Regarding GACGACGAAAGTCGAGTC ((((((....)))..))), the folding enthalpy in series [1] was -10.5 kcal/mol. In addition, in series [2], the Tm was 39.7 °C.
For GTCATGGGAAACTATGAC (((((.(....).))))) the same measures were -29.1 kcal/mol and 45 °C.
For GGGCGTCGAAAGACACCC (((.(((....))).))) the same measures were -43.8 kcal/mol and 58.9 °C.
Consider GCCTCGCGAAAGCCAGGC ((((.((....)).)))), for which, in series [1], the folding enthalpy is -23.5 kcal/mol. For the same sequence, the Tm in series [2] was 58.2 °C.
For GTTCGCGAAAGCGAAAC ((((((....))).))) the same measures were -12.6 kcal/mol and 55.3 °C.
For GATCGACTATCGATC ((((((...)))))) the same measures were -35.2 kcal/mol and 49.3 °C.
For GCCGGTGGAAACGTCGGC ((((..(....)..)))) the same measures were -42 kcal/mol and 52.3 °C.
For the sequence GATCACCCAGGTGATC ((((((....)))))), the folding enthalpy in series [1] was -35.7 kcal/mol. The Tm in series [2] was 61.6 °C.
For GCGTGGGCGAAAGCCCGC (((..(((....)))))) the same measures were -9.77 kcal/mol and 57.7 °C.
For GATCACGGTTGTGATC ((((((....)))))) the same measures were -31.2 kcal/mol and 61 °C.
For GGGGGCGAAAGCCTCCC ((((((....))).))) the same measures were -15.7 kcal/mol and 66.1 °C.
Consider GGCCACGAAAGTGGAGCC ((((((....)))..))), for which, in series [1], the folding enthalpy was -15.5 kcal/mol. Further, the Tm in series [2] amounted to 53.9 °C.
On to GGCATGTCGAAAGACGCC (((..(((....)))))), for which the folding enthalpy in series [1] was -25.2 kcal/mol. Moreover, in series [2], the Tm is 52.1 °C.
For GCGTCCCAACGC ((((....)))) the same measures were -23.5 kcal/mol and 55.1 °C.
For GTAAGAGAAATCTTAC ((((((....)))))) the same measures were -22 kcal/mol and 38.6 °C.
For GGAAAGGGAAACCTCTCC (((.(((....))).))) the same measures were -14.8 kcal/mol and 33 °C.
For the sequence GATCTTAGATAAGATC ((((((....)))))), the folding enthalpy in series [1] was -42.7 kcal/mol. For the same sequence, in series [2], the Tm is 41.8 °C.
For GCGGTGCGAAAGCCTCGC (((..((....))..))) the same measures were -22.2 kcal/mol and 59.1 °C.
For GATCGCACGAGCGATC ((((((....)))))) the same measures were -31.7 kcal/mol and 68.4 °C.
For GAATAGGGAAACCCATTC ((((.((....)).)))) the same measures were -17.1 kcal/mol and 29.5 °C.
Regarding GTTATTGAAAAATAAC ((((((....)))))), the folding enthalpy in series [1] was -25 kcal/mol. In addition, the Tm in series [2] is 37.5 °C.
For GTAACGAAAGTTAC (((((....))))) the same measures were -26.1 kcal/mol and 55 °C.
For GCATTGCGAAAGCGTTGC (((..((....))..))) the same measures were -21.9 kcal/mol and 47.5 °C.
For GCACAGCGAAAGCTACGC ((..(((....)))..)) the same measures were -16.7 kcal/mol and 42 °C.
For GAGTCCCGAAAGGGTCTC (((.(((....))).))), in series [1], the folding enthalpy was -30.6 kcal/mol. For the same sequence, the Tm in series [2] came out at 53 °C.
For the sequence GGAACCGAAAGGTCTTCC ((((((....)))..))), in series [1], the folding enthalpy was -20.3 kcal/mol. The Tm in series [2] turned out to be 38.7 °C.
For GATCTCCTTAGAGATC ((((((....)))))) the same measures were -37.1 kcal/mol and 56.4 °C.
For GGCGCGACGAAAGTCGCC (((..(((....)))))) the same measures were -5.55 kcal/mol and 51.9 °C.
Take GATCTACATATAGATC ((((((....)))))): the folding enthalpy in series [1] is -35.4 kcal/mol. Moreover, the Tm in series [2] stood at 40.8 °C.
For GATCGAATTATCGATC ((((((....)))))) the same measures were -38.2 kcal/mol and 50.7 °C.
For GTAACCGAAAGGTTATAC ((((((....)))..))) the same measures were -13.4 kcal/mol and 43.7 °C.
For GCATCCGAAAGGACTTGC ((((((....)))..))) the same measures were -19.4 kcal/mol and 32.9 °C.
With GTGGGTGGAAACACCTGC (..((((....))))..), the folding enthalpy in series [1] was -14.7 kcal/mol. Further, in series [2], the Tm is 43 °C.
For GATCGAGAAGTCGATC ((((((....)))))) the same measures were -31.1 kcal/mol and 55.4 °C.
For GAAGGCGAAAGCCTTTC ((((((....))).))) the same measures were -10.6 kcal/mol and 53.7 °C.
As for GAGGCCGAAAGGCCCTC ((((((....))).))), in series [1], the folding enthalpy was -9.16 kcal/mol. The Tm in series [2] stood at 58 °C.
For GGGAGCGGAAACGCTCTC (.(((((....))))).) the same measures were -14.5 kcal/mol and 58.4 °C.
For GCTAGAGGAAACTCTGGC ((.((((....)))).)) the same measures were -37.9 kcal/mol and 48 °C.
For GTTTCACGAAAGTGGAAC (((.(((....))).))) the same measures were -30.5 kcal/mol and 52.2 °C.
As to GGCAGTACGAAAGTAGCC (((..(((....)))))), in series [1], the folding enthalpy is -21.6 kcal/mol. In addition, the Tm in series [2] was found to be 44.9 °C.
For GCGTACCGAAAGGTCCGC (((.(((....))).))) the same measures were -49.9 kcal/mol and 58.2 °C.
On to GGTGACGAAAGTCAAACC ((((((....)))..))), for which the folding enthalpy in series [1] was -17.4 kcal/mol. The Tm in series [2] worked out at 46.3 °C.
For GAGGGGCGAAAGCCCTC (((.(((....)))))) the same measures were -10.1 kcal/mol and 55.5 °C.
For CGTCCCGGAAACGGCACG (((.(((....))).))) the same measures were -23.7 kcal/mol and 39.9 °C.
For GCCTTGGGAAACCAAGAC (.(((((....))))).) the same measures were -19.3 kcal/mol and 38.7 °C.
GCGAACGAAAGTTCCGC ((((((....))).))): in series [1], the folding enthalpy is -29.9 kcal/mol. In addition, the Tm in series [2] amounted to 54 °C.
GATCGAGTCCTCGATC ((((((....)))))): in series [1], the folding enthalpy is -45.8 kcal/mol. For the same sequence, the Tm in series [2] came to 56.2 °C.
For GTTCTCGAAAGAGTGAAC ((((((....)))..))) the same measures were -14.7 kcal/mol and 29.4 °C.
For GCTTCCCCGAAAGGGAGC (((..(((....)))))) the same measures were -19.2 kcal/mol and 46.6 °C.
Consider GGGAAGGGAAACCTTCCC (((((((....))))))), for which the folding enthalpy in series [1] was -35.5 kcal/mol. Besides, in series [2], the Tm is 65.4 °C.
For GATCGAGTAGTCGATC ((((((....)))))) the same measures were -34.3 kcal/mol and 55.9 °C.
For GATCTTTAGGAAGATC ((((((....)))))) the same measures were -28.5 kcal/mol and 42.6 °C.
For GTCGATCGAAAGATTGAC (((.(((....))).))) the same measures were -51.8 kcal/mol and 53.6 °C.
For the sequence CGTAGTCGGAAACGAACG (((..(((....)))))), in series [1], the folding enthalpy was -4.62 kcal/mol. For the same sequence, in series [2], the Tm was found to be 21.6 °C.
For CGCTATCGGAAACGAGCG (((..(((....)))))) the same measures were -27.1 kcal/mol and 41.8 °C.
For GAGCGCCGAAAGGCACTC (((.(((....))).))) the same measures were -20.2 kcal/mol and 56.4 °C.
For GTCAGCCGAAAGGCCGAC (((.(((....))).))) the same measures were -21.4 kcal/mol and 55.8 °C.
